Screening data as filed in PubChem BioAssay.
Hits are enriched below; roughly 0.55% of the tested compounds scored in any of these assays.
V1aR counter = V1a receptor agonism, counter-screen for OXTR agonists; CHO-V1R cells, Fluo-8 calcium fluorescence, agonist mode; 0% DMSO, 100% 3 nM vasopressin; 320,000 compounds, 0.25% hits; activation, % at 3 µM; P37288;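 active = activation above the mean activation of all tested compounds plus 3 SD, per screening run, cut at about 20% in these data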;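 also: signal is peak over basal fluorescence ratio across a 100 second FLIPR read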
TRPML3 agonist = activates the human TRPML3 channel; AID 1448; 220,000 compounds, 0.29% hits; activation, % at 3 µM; Q8TDD5; HEK293 TRPML3-YFP, Fluo-8 calcium fluorescence; 100% = the carbachol control signal;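 active = activation above its plate's cutoff, the mean activation of the plate's test wells plus 3 SD, cut at about 12% in these data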;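 also: 0% = DMSO only wells and 100% = carbachol wells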
Target sequence (Q8TDD5 whole entry, looked up): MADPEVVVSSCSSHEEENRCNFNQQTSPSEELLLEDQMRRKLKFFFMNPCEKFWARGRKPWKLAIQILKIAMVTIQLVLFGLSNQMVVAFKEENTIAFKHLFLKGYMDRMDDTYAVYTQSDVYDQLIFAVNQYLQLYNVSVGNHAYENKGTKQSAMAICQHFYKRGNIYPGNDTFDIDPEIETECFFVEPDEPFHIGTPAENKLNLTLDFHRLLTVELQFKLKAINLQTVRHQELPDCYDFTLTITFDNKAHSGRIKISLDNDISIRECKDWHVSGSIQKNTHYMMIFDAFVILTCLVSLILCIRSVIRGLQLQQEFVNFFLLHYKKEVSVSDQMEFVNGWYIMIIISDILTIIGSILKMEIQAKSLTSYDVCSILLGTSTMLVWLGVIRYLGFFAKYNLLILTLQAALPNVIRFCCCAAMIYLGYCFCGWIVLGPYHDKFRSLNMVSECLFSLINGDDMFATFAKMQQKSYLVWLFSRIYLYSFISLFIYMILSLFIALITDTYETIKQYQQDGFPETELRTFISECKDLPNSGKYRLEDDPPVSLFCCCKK
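Material: HEK293 cells stably carrying human TRPML3-YFP; compound dosing: single dose, 3 µM final nominal compound, 0.3% DMSO final; incubation: 1-h 37 °C dye load, 5-s basal, 120-s post-compound reads; technique: Fluo-8 intracellular calcium fluorescence, excitation 470-495 nm, emission 515-575 nm; read-out basis: percent activation from peak-to-basal fluorescence ratio, scaled between DMSO and carbachol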
OXTR potentiate = potentiates the human oxytocin receptor response; P30559; CHO-OTR cells, Fluo-8 calcium fluorescence, potentiator mode; 0% = oxytocin EC15, 100% = EC100; activation, % at 3 µM; 320,000 compounds, 0.061% hits; AID 2445;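 active = activation above that plate's cutoff, the mean activation of tested compounds plus 3 SD, cut at about 6.6% in these data, passing the limit was not always enough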;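 also: 100% uses oxytocin at 75 nM as the full agonist control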
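Assay system: CHO cell line stably expressing human OTR. Reagent: EC15 oxytocin agonist. Dosing: single dose, 3.0 µM nominal final compound concentration. Timing: compound 6 min at room temperature before oxytocin, 100 s read. Signal: kinetic Fluo-8 calcium fluorescence. Controls: oxytocin EC15 low and EC100 high.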
zfTRPN1 agonist = activates the zebrafish TRPN1 channel. activation, % at 3 µM. 220,000 compounds, 0.18% hits. HEK293 zebrafish TRPN1-YFP, Fluo-8 calcium fluorescence; 100% = response to 87 µM carbachol;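 active = activation above its plate's cutoff, the mean activation of test wells on that plate plus 3 SD, cut at about 19% in these data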;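 also: 0% = DMSO alone and 100% = 87 µM carbachol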
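Control set: carbachol 87 µM as high control, DMSO as low control; system: HEK293 stable line with zebrafish TRPN1-YFP; read-out: % activation versus carbachol response; detection: intracellular calcium fluorescence with Fluo-8; doses: single test compound dose, 3 µM nominal, 0.3% DMSO; schedule: dye 1 h 37 °C plus 30 min RT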
OXTR agonist = agonists of human oxytocin receptor | P30559 | CHO-OTR cells, Fluo-8 calcium fluorescence; normalized: DMSO 0%, oxytocin 100% | 320,000 compounds, 0.32% hits | activation, % at 3 µM;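 active = activation above the mean of all tested compounds plus 3 SD, cutoff set per screening run, cut at about 20% in these data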;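 also: peak over basal fluorescence ratio from a 100 s FLIPR kinetic read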
An asterisk follows results filed as active; . = no result shown.

SMILES	V1aR counter	TRPML3 agonist	OXTR potentiate	zfTRPN1 agonist	OXTR agonist
COc1ccc2[nH]c(=O)c(COC(=O)c3cccs3)cc2c1	3	0	-4	0	1
CCN1/C(=C/c2ccc3cc(C)ccc3[n+]2CC)Sc2ccccc21	32*	30*	-18	83*	30*
CCN(CC)CCNc1ncnc2c1[nH]c1ccc(OC)cc12	-1	0	1	2	0
CCOC(=O)c1c(CSC(=N)N)n(C)c2cc(Br)c(OC(C)=O)cc12	0	1	-9	1	-1
Cc1cnc(NC(=O)CSc2ncc(-c3ccccc3)n2Cc2ccco2)s1	30*	10	-34	17	26*
CC[n+]1ccccc1/C=C1\Sc2ccc(C)cc2N1C	0	.	-18	.	0
O=C(Nc1nnc(-c2ccccc2Cl)o1)c1nc2ccccc2s1	58*	95*	-10	89*	50*
COc1ccc(Cl)cc1NC(=S)NCc1cccs1	0	0	-2	-1	0
CCCNC(=O)c1ccc(SC)cc1OC	-2	0	-13	-1	-2
CC(=O)Nc1ccc(Sc2ncccc2C(=O)Nc2ccc(OC(F)(F)F)cc2)cn1	67*	31*	-8	48*	71*
CC1(C)CSC(=NCc2ccccc2)N1C(=O)c1cccc([N+](=O)[O-])c1	7	15*	-12	40*	10
CCCN1C(=O)/C(=C/c2c(N3CCNC(=O)C3CC(=O)OC)nc3c(C)cccn3c2=O)SC1=S (centres undefined)	.	10	.	31*	.
CCOC(=O)CN1C(=O)S/C(=C/c2ccc3c(c2)n(C)c(=O)n3C)C1=O	0	0	-2	0	1
O=C(Nc1nnc(C2=COCCO2)o1)c1ccc(F)cc1	1	.	-14	.	0
CCN1CCN(CCCNC(=O)c2ccc3c(c2)NC(=O)c2ccccc2S3)CC1	1	0	-4	0	1
CCCCC(=O)Nc1sc2c(c1C(N)=O)CCC2	-1	0	-13	-2	-2
Cc1cccc(C(=O)NC(=S)NNC(=O)c2ccccc2Cl)c1	49*	13*	-21	34*	71*
O=C(CCCN1C(=O)NC2(CCCC2)C1=O)Nc1ccc(F)cc1	0	.	-4	.	0
O=C(NC(Nc1nc2ccc([N+](=O)[O-])cc2s1)(C(F)(F)F)C(F)(F)F)c1ccccc1Cl	5	23*	-11	23*	2
N=C1/C(=C\c2coc3ccc(O)cc3c2=O)C(=O)N=C2SC=CN12	42*	18*	-26	84*	47*
O=C(Nc1ccccc1Cc1ccccc1)c1ccccc1NS(=O)(=O)c1ccc(Cl)s1	11	5	-14	19*	14
CC(OC(=O)/C(C#N)=C/c1ccc(N(C)C)cc1)C(=O)N(C)c1ccccc1 (centres undefined)	16	.	-21	.	11
CCC1(c2ccc(F)cc2)NC(=O)N(CC(=O)Nc2cccnc2Cl)C1=O (centres undefined)	30*	.	-18	.	23*
O=C1/C(=C\c2ccc(O)cc2)SC(=S)N1/N=C/c1ccc(O)cc1	22*	7	-10	21*	24*
CCOC(=O)c1c(C)[nH]c(C(=O)COC(=O)c2ccc([N+](=O)[O-])o2)c1C	4	.	-3	.	5
SMILES	V1aR counter	TRPML3 agonist	OXTR potentiate	zfTRPN1 agonist	OXTR agonist
CCCCN(Cc1ccccc1)C1CCN(Cc2ccccc2)CC1	0	.	-2	.	-2
O=C(/C=C/c1ccc(N2CCC(c3ccccc3)=N2)cc1)c1ccccc1	108*	4	-15	14	75*
O=C1NC(=S)S/C1=C\C=C\c1ccc([N+](=O)[O-])o1	.	11	.	21*	.
O=[N+]([O-])c1ccc(C2=NN(c3ccccc3)C(c3ccco3)C2)cc1 (centres undefined)	.	12*	.	24*	.
COCCn1c(SCC(=O)N2CCOCC2)nnc1-c1ccco1	-1	.	-14	.	11
CCc1ccc2c(c1)c(N=NC1=NC(=O)CS1)c(O)n2C	-1	-2	-1	-2	-1
CC(C)=C(C#N)c1nc2ccccc2s1	40*	8	-6	17	36*
CCCCCCCCCCOC(=O)C[N+](C)(C)C/C=C(/C)Cl	3	-1	-2	-2	0
O=C1c2ccccc2S(=O)(=O)c2cc(C(=O)N(c3ccccn3)c3ccccn3)ccc21	89*	76*	-11	35*	88*
CN=C1SC(CC(=O)NCCc2ccc(OC)c(OC)c2)C(=O)N1C (centres undefined)	47*	0	-13	0	34*
CCOC(=O)c1[nH]c(C)c(C(=O)N2CCN(c3ccc(OC)cc3)CC2)c1C	3	1	-17	0	1
CC(=O)N1CCc2cc(S(=O)(=O)Nc3cccc(C(F)(F)F)c3)ccc21	9	2	-19	3	13
CC(=O)c1ccc(OC(=O)c2ccc(Br)o2)cc1	9	0	-9	-1	15
CCOc1ccc(Nc2n[nH]c(=S)s2)cc1	1	1	-1	2	-1
COc1ccc(CC(=O)NC(=S)Nc2cccc(CO)c2)cc1	27*	.	-20	.	28*
O=C(CSc1nnc(NC(=O)c2ccccc2F)s1)NC1CC1	0	.	2	.	2
O=C(Cn1nnc(-c2ccccc2NC(=O)c2ccccc2F)n1)NC1CCCC1	49*	0	1	1	47*
COc1cc(NS(=O)(=O)c2ccc(F)cc2)c(C(=O)O)cc1OC	1	1	-11	0	0
O=C(Nc1ccccc1)c1ccc(S(=O)(=O)N2CCCCC2)cc1	5	1	-7	2	3
CN(C)c1ccc(/C=C2\Oc3ccc(C#Cc4cccc(N)c4)cc3C2=O)cc1	41*	.	-13	.	41*
CCOC(=O)c1ccc(NC(=S)N2CCSC2c2ccc(Cl)cc2)cc1 (centres undefined)	39*	3	-12	5	38*
CN1CCC(N(C)S(=O)(=O)c2ccc(NC(=O)COc3ccc(F)cc3)cc2)CC1	3	.	-3	.	4
CC(C)CCNC(=S)Nc1ccc([N+](=O)[O-])cc1	6	13*	-7	24*	8
O=C1/C(=C/c2ccccc2)Nc2ccccc21	42*	0	-9	1	46*
CC(=O)c1c(C)n(-c2ccccc2)c2ccc(OCC(O)CN3CCOCC3)cc12 (centres undefined)	1	0	-2	2	2
O=C(NCc1ccc(F)cc1Cl)C1CCN(S(=O)(=O)N2CCC3(CC2)OCCO3)CC1	1	1	2	0	0
COc1ccc(OC)c(/C=C2/Sc3ccccc3C2=O)c1	28*	7	-14	13	24*
